Assay results taken from ChEMBL document CHEMBL1122895, “Aldose reductase inhibitors: a potential new class of agents for the pharmacological control of certain diabetic complications” (J Med Chem, 1985).

How the values were obtained:
[1] = target: T1, Aldo-keto reductase family 1 member B1 (Homo sapiens, UniProt P15121); assay: Inhibitory activity against human placental aldose reductase in 30 -70% (NH4)2SO4.
[2] = target: T1, Aldo-keto reductase family 1 member B1; assay: (§1) Inhibitory activity against human placental aldose reductase in Orange A column at time 2
[3] = target: T1, Aldo-keto reductase family 1 member B1; assay: Inhibitory activity against human placental aldose reductase in Sepharose 4B column at time 1
[4] = target: T1, Aldo-keto reductase family 1 member B1; assay: Inhibitory activity against human placental aldose reductase in Orange A column at day 8
[5] = target: T1, Aldo-keto reductase family 1 member B1; assay: Inhibitory activity against human placental aldose reductase in Sepharose 4B column at day 7
[6] = target: Aldo-keto reductase family 1 member B1 (Rattus norvegicus, UniProt P07943); assay: Inhibitory activity against rat lens aldose reductase (RLAR).
[7] = target: T1, Aldo-keto reductase family 1 member B1; assay: Inhibitory activity against human placental aldose reductase (HPAR)
Summary of the method: (§2)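 Human placental aldose reductase was purified at 4 °C. Enzyme activity was read photometrically at 340 nm, with 10 mM DL-glyceraldehyde as substrate. IC50 values came from simple linear regressions of Marquardt-Levenberg iterative curve fitting.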

[8] = target: T1, Aldo-keto reductase family 1 member B1; assay: Inhibitory activity against human placental aldose reductase in Sepharose 4B column at day 1; summary of the method: as §2
[9] = target: T1, Aldo-keto reductase family 1 member B1; assay: Inhibitory activity against human placental aldose reductase in Orange A column at day 2; summary of the method: as §2
[10] = target: T1, Aldo-keto reductase family 1 member B1; assay: as §1; summary of the method: as §2; remark: listed apart in the source
[11] = target: T1, Aldo-keto reductase family 1 member B1; assay: Inhibitory activity against human placental aldose reductase (HPAR).; summary of the method: as §2

Row | IC50 [1] [µM] | IC50 [4] [µM] | IC50 [5] [µM] | IC50 [6] [µM] | IC50 [7] [µM] | IC50 [8] [µM] | IC50 [9] [µM] | SMILES | also measured
1 | 7.1 | 9 | 16 | – | – | – | – | CC1OC(O)C(O)C(O)C1Oc1c(-c2ccc(O)c(O)c2)oc2cc(O)cc(O)c2c1=O (stereo not drawn) | IC50 [2]: 16 µM; IC50 [3]: 14 µM
2 | – | – | – | 3.1 | 4.3 | – | – | CC(C)OC(=O)c1cc(=O)c2ccc(O)cc2o1 | –
3 | 7.3 | 4 | 8.3 | – | – | 4.5 | 3.2 | CCOC(=O)C(=O)Nc1cc([N+](=O)[O-])cc(C(=O)O)c1O | –
4 | 4.5 | 7.3 | 7.2 | – | – | 5 | 19 | O=C(O)c1ccc2nc3cc(O)ccc3c(=O)n2c1 | –
5 | 6.5 | 79 | 34 | – | – | – | – | O=C(O)CN1C(=O)c2cccc3cccc(c23)C1=O [ALRESTATIN] | IC50 [3]: 22 µM; IC50 [10]: 140 µM
6 | – | – | – | 2.2 | – | – | – | O=C(O)c1cc(=O)c2ccc(O)cc2o1 | IC50 [11]: 1.8 µM
7 | 4.1 | 200 | 39 | – | – | 38 | 280 | O=c1c(Cl)c(-c2nn[nH]n2)oc2ccccc12 | –
8 | – | – | – | 2.5 | 3.2 | – | – | O=C(OCc1ccccc1)c1cc(=O)c2ccc(O)cc2o1 | –
9 | – | – | – | 2.3 | 5 | – | – | CCOC(=O)c1cc(=O)c2ccc(O)cc2o1 | –
10 | 1.8 | 3.1 | 3.9 | – | – | 4.7 | 5.9 | O=C(O)C1=CC(=O)C2C=CC(O)=CC2O1 (stereo not drawn) | –
